Source: PubChem
SR-BI uptake up = enhances SR-BI lipid uptake from DiI-HDL; CHO ldlA[mSR-BI] cells, DiI-HDL uptake fluorescence, 3 h; 100 = double the neutral-control signal; activation, % at 12.5 µM; 0.096% of 320,000 active; AID 504775;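 active = mean replicate activation of at least 60% and every replicate at or above 60%; inconclusive = mean or all-replicate condition met, but not both; inactive = mean below 60% and not all replicates reaching 60%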
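Test system: SR-BI-overexpressing, LDLR-lacking CHO cells. Measured by: DiI fluorescence, bottom read. Medium: Ham's F12 with 0.5% BSA, HEPES 25 mM, pH 7.4. Timing: 3 h uptake period with compound, 37 °C.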
SR-BI DiI inh = inhibitors of mouse SR-BI mediated HDL lipid uptake; inhibition, % at 12.5 µM; 0.96% of 320,000 active; ldlA[mSR-BI] CHO cells, DiI-HDL uptake fluorescence, 3 h;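 active = mean replicate inhibition of at least 70% and a set share of replicates each scoring 70 or more; inconclusive = meets just one of the two criteria; inactive = fails both criteria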
Target sequence (Q61009 whole entry, looked up): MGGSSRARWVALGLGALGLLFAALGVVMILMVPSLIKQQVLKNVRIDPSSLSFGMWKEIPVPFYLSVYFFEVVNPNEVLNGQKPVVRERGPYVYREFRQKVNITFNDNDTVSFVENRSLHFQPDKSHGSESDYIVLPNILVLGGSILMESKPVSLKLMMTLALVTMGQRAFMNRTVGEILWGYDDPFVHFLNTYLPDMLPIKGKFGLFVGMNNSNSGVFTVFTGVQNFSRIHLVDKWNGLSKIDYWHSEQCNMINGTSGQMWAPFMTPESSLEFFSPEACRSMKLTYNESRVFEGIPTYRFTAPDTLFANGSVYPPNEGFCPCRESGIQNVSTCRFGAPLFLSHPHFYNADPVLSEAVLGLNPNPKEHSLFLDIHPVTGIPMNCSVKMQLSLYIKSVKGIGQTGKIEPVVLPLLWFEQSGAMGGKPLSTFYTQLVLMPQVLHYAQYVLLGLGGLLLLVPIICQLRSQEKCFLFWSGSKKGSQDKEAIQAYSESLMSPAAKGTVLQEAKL
PKA-R2B activ = activators of human PKA-R2B complex; PKA-R2B holoenzyme dissociation, Cy5-IP20 fluorescence polarization; R2B truncated from residue 108, S112A mutant; 0% DMSO only, 100% 113 µM cGMP; activation, % at 11.4 µM; 0.079% of 340,000 active; AID 504700;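 active = activation above a cutoff set at the mean over all compounds plus 3 SD, cut at about 18% in these data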;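 also: higher means more holoenzyme dissociation and a rise in polarization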
PKA-R1A act = activates the PKA-R1A holoenzyme complex | PKA-R1A dissociation, Cy5-IP20 fluorescence polarization; scaled: DMSO 0%, 113 µM cGMP 100% | activation, % at 11.4 µM | 0.083% of 340,000 active | AID 504707;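 active = percent activation above the mean of all tested compounds plus 3 SD, cut at about 19% in these data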;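 also: higher means more PKAc released from R1A so a rise in polarization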
dFosB act = enhances mouse delta FosB homodimer DNA binding. P13346. purified delta FosB, TAMRA-CDK5 oligo fluorescence polarization; percent of positive-control signal above neutral wells. activation, % at 25 µM. 0.99% of 340,000 active;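 active = mean activation above about 17%, with every replicate also reaching it, limit read from the data, passing the limit was not always enough; inconclusive = only one of the two conditions met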
CDK5 p35 inh = blocks human CDK5/p35 kinase activity; Q00535+Q15078; Recombinant CDK5/p35, ADP-Glo luminescence, 60 min; inhibition, % at 10 µM; 0.01% of 330,000 active;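 active = highest replicate inhibition of at least 50% and at least 75% of replicates reaching 50%; inconclusive = only one of the two criteria met; inactive = both criteria failed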
A number is an active result; – = inactive; ? = inconclusive; · = not tested or not shown. Sampled rows, rich in hits. Any-hit rate of the full collection: about 2.1%.

SMILES	SR-BI uptake up	SR-BI DiI inh	PKA-R2B activ	PKA-R1A act	dFosB act	CDK5 p35 inh
COc1ccccc1NC(=O)Nc1nc(CC(=O)N2CCN(c3ccccc3)CC2)cs1	–	?	–	–	–	–
CCN(Cc1ccccc1)S(=O)(=O)c1ccc(C(=O)N(CCCN(C)C)c2nc3cc4c(cc3s2)OCCO4)cc1	–	–	–	–	42	–
CC(C)N=C(N)N=C(N)Nc1ccc(Cl)cc1	–	–	–	–	–	–
O=C(CCSc1nc2ccccc2s1)N/N=C/c1c(O)ccc2ccccc12	–	105	–	–	21	–
COC(=O)C1Cc2ccccc2CN1S(=O)(=O)c1ccc(F)cc1 (stereo not drawn)	–	–	–	–	–	–
O=C(NCCCN1CCOCC1)c1c(O)c2cc(Br)cc(Br)c2[nH]c1=O	–	–	–	–	–	–
C=C1c2cccc(OC)c2O[C@H](C(=O)OCC)[C@@H]1CC(CC)CCCC (stereo partly drawn)	–	84.5	–	–	–	–
O=C(COc1ccc(C(=O)NCCN2CCOCC2)cc1)Nc1cccc(C(F)(F)F)c1	–	–	–	–	–	–
COc1cc(OC)c(C2=NOC(C(=O)N3CCCc4ccccc43)C2)cc1Cl (stereo not drawn)	–	81	–	–	–	–
COC(=O)c1cn(NC(=O)Cc2c(F)cccc2Cl)c(=O)c2ccccc12	–	–	–	–	–	–
O=S(=O)(NCCc1c[nH]c2ccccc12)c1ccc(F)cc1	–	–	–	–	–	–
CCOC(=O)C(=N/O)/C(C)=N/NC(=O)C(=O)Nc1cc(Cl)ccc1Cl	–	81	–	–	–	–
Cc1ccc(O)c(C(=O)c2cc(C#N)c(=O)n(Cc3ccccc3)c2)c1	–	–	–	–	–	–
CC1(C)c2ccccc2N2CC(=O)N(CC(N)=O)C21C (stereo not drawn)	–	–	–	–	40	–
COc1ccccc1-c1cc(C(=O)N/N=C/c2ccc(C)s2)c2ccccc2n1	–	77	–	–	–	–
O=C(/C=C/NNC(=O)c1ccc(Cl)cc1)c1ccccc1	–	112	–	–	–	–
CCOC(=O)N1CCN(Cc2nc3c(c(=O)n(C)c(=O)n3C)n2Cc2cccc(C)c2)CC1	–	–	–	–	–	–
CCN(CC)C(=O)CNC(=O)c1nn(-c2ccc(OC)c(Cl)c2)c(=O)c2ccccc12	–	–	–	–	–	–
O=C(N/N=C/c1ccccn1)c1cc(-c2ccc(Cl)cc2)nc2ccccc12	–	107	–	–	–	–
COc1ccccc1CNC(=O)COC(=O)c1cccnc1SCC(=O)NCc1ccccc1OC	–	–	–	–	40.5	–
Cc1ccc(NC(=S)NNS(=O)(=O)c2ccc3ccccc3c2)cc1Cl	–	–	–	–	–	–
Cc1cc(C(=O)COC(=O)C2=COCCO2)c(C)n1-c1ccccc1	–	–	–	–	–	–
Cn1cnc2ncnn2c1=S	·	·	–	–	·	·
CCOC(=O)/C(C#N)=C/C=C1\C=Cc2ccccc2N1CC	–	–	–	–	–	–
CCCCc1ccc(NC(=S)Nc2ccc(Nc3ccc(OC)cc3)cc2)cc1	–	80.7	–	–	–	–
SMILES	SR-BI uptake up	SR-BI DiI inh	PKA-R2B activ	PKA-R1A act	dFosB act	CDK5 p35 inh
O=S(=O)(c1ccc(NC(=S)N2CCCCC2CO)cc1)N1CCOCC1 (stereo not drawn)	·	·	–	–	·	·
Cc1ccc(NC(=O)C2CC(=O)N(c3ccccc3Cl)C2)cc1S(=O)(=O)N1CCOCC1 (stereo not drawn)	–	–	–	–	–	–
O=C(/C=C/c1ccccc1)Nc1ccc2c(c1)C(=O)NC2=O	–	–	–	–	–	–
O=C(N/N=C/c1ccccn1)c1cc(-c2ccc(Br)cc2)nc2ccccc12	–	76	–	–	–	–
Cc1noc(C)c1COc1ccc(C(=O)Nc2ccccc2)cc1	–	–	–	–	–	–
O=[N+]([O-])c1ccccc1CCc1cnc(Cl)s1	–	84	–	–	–	–
CC(C)CC1NC(=O)N(CC(=O)Nc2ccc3c(c2)OCCO3)C1=O (stereo not drawn)	–	–	–	–	–	–
CCc1cc(Br)ccc1NC(=S)NCCc1ccccc1	–	76	–	–	–	–
C[C@@H]1CN([C@H](C)CO)C(=O)CCCn2nncc2CO[C@H]1CN(C)Cc1ccc2c(c1)OCCO2	·	·	–	–	·	·
COC(=O)CSc1nc(-c2ccc(F)cc2)cc(C(F)(F)F)n1	–	–	–	–	–	–
CC(=O)c1cccc(NC(=O)c2ccc3ccccc3c2)c1	–	72	–	–	–	–
CCC(=O)N1CCN(c2ccc(Cl)cc2NC(=O)c2ccc([N+](=O)[O-])o2)CC1	–	–	–	–	–	–
CCN(CC)CCn1c2ccccc2c2cnc(N=CN(C)C)c(C#N)c21	–	–	–	–	29	–
O=C(CCC(=O)N1CCCCCC1)NCc1ccc(F)cc1	–	–	–	–	–	–
COCCOC(=O)c1[nH]c2c(c1C)C(=O)CC(c1cccs1)C2 (stereo not drawn)	·	·	–	–	–	–
Cc1c(NC(=O)/C(C#N)=C/c2ccc(-c3ccc(Cl)c(Cl)c3)o2)c(=O)n(-c2ccccc2)n1C	–	74	–	–	–	–
CCCCn1c(SCC(=O)NC2CC2)nc2cc(C(=O)OC)ccc2c1=O	·	·	–	–	·	·
Cc1ccc(NC(=S)NCc2ccc(F)cc2)cc1	–	–	–	–	–	–
Cc1ccn2c(Nc3ccc4c(c3)OCO4)c(-c3ccccn3)nc2c1	–	–	–	–	21	–
Cc1noc(C)c1COc1ccc(C(=O)Nc2nnc(CC(C)C)s2)cc1	–	82	–	–	–	–
COc1ccc(OC)c(CN2CCN(C(=O)c3ccc(C)c(S(=O)(=O)Nc4ccccc4OC)c3)CC2)c1	–	77	–	–	–	–
COc1ccccc1Nc1nnc(SCC(=O)Nc2cc(C)on2)s1	–	–	–	–	–	–
Cc1cc(Cl)ccc1NC(=O)CN1C(=O)C(=O)N(C2CCCC2)C1=O	–	–	–	–	–	–
COc1ccc(S(=O)(=O)N(C)C[C@H]2Oc3ccc(NC(=O)c4ccncc4)cc3C(=O)N([C@H](C)CO)C[C@@H]2C)cc1	–	–	–	–	–	–
